Measurements from ChEMBL document CHEMBL4265940, “Synthesis of scutellarein derivatives with antiproliferative activity and selectivity through the intrinsic pathway” (Eur J Med Chem, 2018).
Active and inactive are the calls of the source. No cut-off for these calls is given here.

Assays:
[1] = test system: L02; experiment: Cytotoxicity against human LO2 cells assessed as decrease in cell viability after 72 hrs by MTT assay; assay type: cell-based; details: L02, 72 h
Summary of the method: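 L-O2 normal human liver cells tested for growth inhibition by MTT. Formazan was dissolved in DMSO and optical density read. IC50 values were derived.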

[2] = test system: Bel-7402; experiment: Antiproliferative activity against human Bel7402 cells after 72 hrs by MTT assay; assay type: functional, cell-based; details: Bel-7402, 72 h
Summary of the method: (§1)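 Log-phase tumour cells seeded and held 24 h at 37 °C in humidified 5% CO2, then exposed to test agents for 72 h. MTT (5 mg/mL stock) added for a further 4 h, formazan dissolved in DMSO with 10 min shaking at room temperature, optical density read, IC50 calculated.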

[3] = test system: MCF7; experiment: Antiproliferative activity against human MCF7 cells after 72 hrs by MTT assay; assay type: functional, cell-based; details: MCF7, 72 h; summary of the method: as §1
[4] = test system: A549; experiment: Antiproliferative activity against human A549 cells after 72 hrs by MTT assay; assay type: functional, cell-based; details: A549, 72 h; summary of the method: as §1
[5] = test system: MCF7; experiment: Induction of apoptosis in human MCF7 cells assessed as necrotic cells at 1.5 uM after 48 hrs by Annexin V-FITC/PI staining based flow cytometry (reference value: 0.19%); assay type: functional
[6] = test system: MCF7; experiment: Induction of apoptosis in human MCF7 cells assessed as necrotic cells at 0.75 uM after 48 hrs by Annexin V-FITC/PI staining based flow cytometry (reference value: 0.19%); assay type: functional
[7] = test system: MCF7; experiment: Induction of apoptosis in human MCF7 cells assessed as late apoptotic cells at 1.5 uM after 48 hrs by Annexin V-FITC/PI staining based flow cytometry (reference value: 1.99%); assay type: functional
[8] = test system: MCF7; experiment: Induction of mitochondrial membrane depolarization in human MCF7 cells assessed as collapse of mitochondrial membrane potential at 0.75 uM after 48 hrs by JC-1 staining based flow cytometry (reference value: 1.61%); assay type: functional
Summary of the method: (§2)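 Log-phase MCF-7 cells treated at 0, 0.75, 1.5 and 3 µM for 48 h, washed with PBS, then stained with JC-1 in the dark per kit instructions. The percentage of cells with collapsed membrane potential was measured by flow cytometry relative to untreated control.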

[9] = test system: MCF7; experiment: Induction of apoptosis in human MCF7 cells assessed as increase in cytochrome c release at 0.75 to 3 uM after 48 hrs by Western blot analysis; assay type: functional, cell-based
Summary of the method: (§3)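 MCF-7 cells treated 48 h at 0, 0.75, 1.5 and 3 µM, lysed, and spun at 14000 g for 10 min at 4 °C. Protein was measured by BCA and 25 µg lysate run on 12% SDS-PAGE, then transferred to nitrocellulose and blocked with 5% milk. Blots were probed overnight at 4 °C with monoclonal antibodies to Bcl-2, Bax, cyto-c, caspase-9, caspase-3 and GAPDH, with ECL detection.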

[10] = test system: MCF7; experiment: Induction of apoptosis in human MCF7 cells assessed as late apoptotic cells at 3 uM after 48 hrs by Annexin V-FITC/PI staining based flow cytometry (reference value: 1.99%); assay type: functional
[11] = test system: MCF7; experiment: Cell cycle arrest in human MCF7 cells assessed as accumulation at G2/M phase at 1.5 uM after 48 hrs by propidium iodide staining based flow cytometry (reference value: 22.40%); assay type: functional
[12] = test system: MCF7; experiment: Induction of apoptosis in human MCF7 cells assessed as downregulation of Bcl-2 after 48 hrs by Western blot analysis; assay type: functional, cell-based; summary of the method: as §3
[13] = test system: MCF7; experiment: Cell cycle arrest in human MCF7 cells assessed as accumulation at G1 phase at 3 uM after 48 hrs by propidium iodide staining based flow cytometry (reference value: 41.49%); assay type: functional
[14] = test system: MCF7; experiment: Cell cycle arrest in human MCF7 cells assessed as accumulation at G1 phase at 0.75 uM after 48 hrs by propidium iodide staining based flow cytometry (reference value: 41.49%); assay type: functional
[15] = test system: MCF7; experiment: Induction of apoptosis in human MCF7 cells assessed as viable cells at 3 uM after 48 hrs by Annexin V-FITC/PI staining based flow cytometry (reference value: 93.72%); assay type: functional; details: MCF7, 48 h, read-out: Activity
[16] = test system: MCF7; experiment: Induction of apoptosis in human MCF7 cells assessed as upregulation of Bax after 48 hrs by Western blot analysis; assay type: functional, cell-based; summary of the method: as §3
[17] = test system: MCF7; experiment: Cell cycle arrest in human MCF7 cells assessed as accumulation at S phase at 1.5 uM after 48 hrs by propidium iodide staining based flow cytometry (reference value: 36.11%); assay type: functional
[18] = test system: MCF7; experiment: Induction of apoptosis in human MCF7 cells assessed as viable cells at 1.5 uM after 48 hrs by Annexin V-FITC/PI staining based flow cytometry (reference value: 93.72%); assay type: functional; details: MCF7, 48 h, read-out: Activity
[19] = test system: MCF7; experiment: Induction of mitochondrial membrane depolarization in human MCF7 cells assessed as collapse of mitochondrial membrane potential at 3 uM after 48 hrs by JC-1 staining based flow cytometry (reference value: 1.61%); assay type: functional; summary of the method: as §2
[20] = test system: MCF7; experiment: Induction of apoptosis in human MCF7 cells assessed as early apoptotic cells at 0.75 uM after 48 hrs by Annexin V-FITC/PI staining based flow cytometry (reference value: 4.10%); assay type: functional
[21] = test system: MCF7; experiment: Induction of apoptosis in human MCF7 cells assessed as increase in caspase-3 level at 0.75 to 3 uM after 48 hrs by Western blot analysis; assay type: functional, cell-based; summary of the method: as §3
[22] = test system: MCF7; experiment: Induction of apoptosis in human MCF7 cells assessed as early apoptotic cells at 1.5 uM after 48 hrs by Annexin V-FITC/PI staining based flow cytometry (reference value: 4.10%); assay type: functional
[23] = test system: MCF7; experiment: Induction of mitochondrial membrane depolarization in human MCF7 cells assessed as collapse of mitochondrial membrane potential at 1.5 uM after 48 hrs by JC-1 staining based flow cytometry (reference value: 1.61%); assay type: functional; summary of the method: as §2
[24] = test system: MCF7; experiment: Cell cycle arrest in human MCF7 cells assessed as accumulation at S phase at 0.75 uM after 48 hrs by propidium iodide staining based flow cytometry (reference value: 36.11%); assay type: functional
[25] = test system: MCF7; experiment: Cell cycle arrest in human MCF7 cells assessed as accumulation at G1 phase after 48 hrs by propidium iodide staining based flow cytometry; assay type: functional
[26] = test system: MCF7; experiment: Cell cycle arrest in human MCF7 cells assessed as accumulation at G1 phase at 1.5 uM after 48 hrs by propidium iodide staining based flow cytometry (reference value: 41.49%); assay type: functional
[27] = test system: MCF7; experiment: Induction of apoptosis in human MCF7 cells assessed as necrotic cells at 3 uM after 48 hrs by Annexin V-FITC/PI staining based flow cytometry (reference value: 0.19%); assay type: functional
[28] = test system: MCF7; experiment: Induction of apoptosis in human MCF7 cells assessed as early apoptotic cells at 3 uM after 48 hrs by Annexin V-FITC/PI staining based flow cytometry (reference value: 4.10%); assay type: functional
[29] = test system: MCF7; experiment: Induction of apoptosis in human MCF7 cells assessed as increase in caspase-9 level at 0.75 to 3 uM after 48 hrs by Western blot analysis; assay type: functional, cell-based; summary of the method: as §3
[30] = test system: MCF7; experiment: Induction of apoptosis in human MCF7 cells after 48 hrs by Annexin V-FITC/PI staining based flow cytometry; assay type: functional, cell-based
[31] = test system: MCF7; experiment: Induction of mitochondrial membrane depolarization in human MCF7 cells after 48 hrs by JC-1 staining based flow cytometry; assay type: functional, cell-based; summary of the method: as §2
[32] = test system: MCF7; experiment: Cell cycle arrest in human MCF7 cells assessed as accumulation at S phase at 3 uM after 48 hrs by propidium iodide staining based flow cytometry (reference value: 36.11%); assay type: functional
[33] = test system: MCF7; experiment: Induction of apoptosis in human MCF7 cells assessed as viable cells at 0.75 uM after 48 hrs by Annexin V-FITC/PI staining based flow cytometry (reference value: 93.72%); assay type: functional; details: MCF7, 48 h, read-out: Activity
[34] = test system: MCF7; experiment: Cell cycle arrest in human MCF7 cells assessed as accumulation at G2/M phase at 3 uM after 48 hrs by propidium iodide staining based flow cytometry (reference value: 22.40%); assay type: functional
[35] = test system: MCF7; experiment: Cell cycle arrest in human MCF7 cells assessed as accumulation at G2/M phase at 0.75 uM after 48 hrs by propidium iodide staining based flow cytometry (reference value: 22.40%); assay type: functional
[36] = test system: MCF7; experiment: Induction of apoptosis in human MCF7 cells assessed as late apoptotic cells at 0.75 uM after 48 hrs by Annexin V-FITC/PI staining based flow cytometry (reference value: 1.99%); assay type: functional

O=C(OCCCOc1ccc(-c2cc(=O)c3c(O)c4c(cc3o2)OCCO4)cc1)c1ccc(N(CCCl)CCCl)cc1
IC50 [1]: > 50 µM | IC50 [2]: > 50 µM | IC50 [3]: 45 µM | IC50 [4]: 44.5 µM

O=C(OCCCCOc1ccc(-c2cc(=O)c3c(O)c4c(cc3o2)OCCO4)cc1)c1ccc(N(CCCl)CCCl)cc1
IC50 [1]: > 50 µM | IC50 [2]: 37.6 µM | IC50 [3]: > 50 µM | IC50 [4]: > 50 µM

O=C(OCCCCOc1ccc(-c2cc(=O)c3c(O)c(O)c(O)cc3o2)cc1)c1ccc(N(CCCl)CCCl)cc1
IC50 [1]: > 50 µM | IC50 [2]: 9.07 µM | IC50 [3]: 3.55 µM | IC50 [4]: 21.5 µM

O=c1[nH]cc(F)c(=O)[nH]1 [FLUOROURACIL]
IC50 [2]: 18.7 µM | IC50 [3]: 27.9 µM | IC50 [4]: 2.05 µM

COc1cc2oc(-c3ccc(OCCCCCOC(=O)c4ccc(N(CCCl)CCCl)cc4)cc3)cc(=O)c2c(O)c1OC
IC50 [1]: > 50 µM | IC50 [2]: 32.5 µM | IC50 [3]: > 50 µM | IC50 [4]: > 50 µM

O=C(OCCCOc1ccc(-c2cc(=O)c3c(O)c(O)c(O)cc3o2)cc1)c1ccc(N(CCCl)CCCl)cc1
Activity [5]: 1.85% | Activity [6]: 0.17% | Activity [7]: 9.46% | Activity [8]: 19.61% | Activity [9]: Active | Activity [10]: 26.73% | IC50 [1]: > 50 µM | Activity [11]: 18.56% | Activity [12]: Dose-dependent effect | Activity [13]: 59.49% | Activity [14]: 44.16% | viability at 3 µM [15]: 31.5% | Activity [16]: Dose-dependent effect | IC50 [2]: 7.96 µM | Activity [17]: 30.44% | viability at 1.5 µM [18]: 68.8% | Activity [19]: 64.8% | Activity [20]: 12.07% | Activity [21]: Active | Activity [22]: 19.85% | Activity [23]: 43.48% | Activity [24]: 34.67% | IC50 [3]: 1.5 µM | Activity [25]: Dose-dependent effect | IC50 [4]: > 50 µM | Activity [26]: 50.99% | Activity [27]: 3.26% | Activity [28]: 38.48% | Activity [29]: Active | Activity [30]: Dose-dependent effect | Activity [31]: Dose-dependent effect | Activity [32]: 29.04% | viability at 0.75 µM [33]: 83.8% | Activity [34]: 11.47% | Activity [35]: 21.17% | Activity [36]: 3.92%

COc1cc2oc(-c3ccc(OCCCCOC(=O)c4ccc(N(CCCl)CCCl)cc4)cc3)cc(=O)c2c(O)c1OC
IC50 [1]: > 50 µM | IC50 [2]: 25.7 µM | IC50 [3]: > 50 µM | IC50 [4]: 47.3 µM

COc1cc2oc(-c3ccc(OCCCOC(=O)c4ccc(N(CCCl)CCCl)cc4)cc3)cc(=O)c2c(O)c1OC
IC50 [1]: > 50 µM | IC50 [2]: 27.8 µM | IC50 [3]: > 50 µM | IC50 [4]: > 50 µM

O=C(OCCCCCOc1ccc(-c2cc(=O)c3c(O)c(O)c(O)cc3o2)cc1)c1ccc(N(CCCl)CCCl)cc1
IC50 [1]: > 50 µM | IC50 [2]: 4.59 µM | IC50 [3]: 4.78 µM | IC50 [4]: 23.5 µM

O=C(O)CCCc1ccc(N(CCCl)CCCl)cc1 [CHLORAMBUCIL]
IC50 [1]: > 50 µM | IC50 [2]: > 50 µM | IC50 [3]: > 50 µM | IC50 [4]: > 50 µM

O=C(OCCCCCOc1ccc(-c2cc(=O)c3c(O)c4c(cc3o2)OCCO4)cc1)c1ccc(N(CCCl)CCCl)cc1
IC50 [1]: > 50 µM | IC50 [2]: 45.7 µM | IC50 [3]: 34.7 µM | IC50 [4]: > 50 µM
